Laboratory results published in ChEMBL document CHEMBL1795239, “MAO inhibitory activity modulation: 3-Phenylcoumarins versus 3-benzoylcoumarins” (Bioorg Med Chem Lett, 2011).

What was measured:
[1] = target: T1, Amine oxidase [flavin-containing] A (Homo sapiens, UniProt P21397); experiment: Inhibition of human recombinant MAO-A using p-tyramine substrate at 100 uM by fluorometric method
T1 sequence (P21397 whole entry): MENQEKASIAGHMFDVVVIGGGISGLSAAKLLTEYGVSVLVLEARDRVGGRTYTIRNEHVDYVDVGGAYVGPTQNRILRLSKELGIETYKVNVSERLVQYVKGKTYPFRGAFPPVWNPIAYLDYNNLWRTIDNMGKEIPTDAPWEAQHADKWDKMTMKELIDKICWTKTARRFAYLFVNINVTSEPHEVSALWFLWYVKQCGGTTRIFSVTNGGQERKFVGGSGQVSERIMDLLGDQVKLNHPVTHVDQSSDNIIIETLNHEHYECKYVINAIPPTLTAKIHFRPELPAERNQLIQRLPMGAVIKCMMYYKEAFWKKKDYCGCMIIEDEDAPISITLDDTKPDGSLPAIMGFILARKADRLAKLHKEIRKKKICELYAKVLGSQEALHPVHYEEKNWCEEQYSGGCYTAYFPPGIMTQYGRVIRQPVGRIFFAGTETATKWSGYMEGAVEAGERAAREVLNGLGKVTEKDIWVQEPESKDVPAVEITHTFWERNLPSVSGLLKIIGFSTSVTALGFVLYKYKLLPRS
Outline: (§1)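 Recombinant human MAO-A or MAO-B expressed in baculovirus-infected BTI insect cells. Enzyme amounts set so both isoforms give the same rate, 165 pmol p-tyramine/min. Assay run in 0.05 M sodium phosphate pH 7.4 at 37 °C with compounds at several concentrations, 200 Amplex Red, 1 U/mL horseradish peroxidase and 1 mM p-tyramine. Resorufin fluorescence (ex 545/em 590 nm) read over a linear 15 min window. Vehicle controls run alongside.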

[2] = organism: Homo sapiens; experiment: Selectivity index, ratio of IC50 for human recombinant MAO-A to human recombinant MAO-B
Outline: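 MAO-B selectivity index is IC50(MAO-A)/IC50(MAO-B). Both IC50s come from the fluorimetric Amplex Red/peroxidase assay with 1 mM p-tyramine, using recombinant hMAO-A and hMAO-B from baculovirus-infected insect cells.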

[3] = target: T2, Amine oxidase [flavin-containing] B (Homo sapiens, UniProt P27338); experiment: Inhibition of human recombinant MAO-B using p-tyramine substrate by fluorometric method
T2 sequence (P27338 whole entry): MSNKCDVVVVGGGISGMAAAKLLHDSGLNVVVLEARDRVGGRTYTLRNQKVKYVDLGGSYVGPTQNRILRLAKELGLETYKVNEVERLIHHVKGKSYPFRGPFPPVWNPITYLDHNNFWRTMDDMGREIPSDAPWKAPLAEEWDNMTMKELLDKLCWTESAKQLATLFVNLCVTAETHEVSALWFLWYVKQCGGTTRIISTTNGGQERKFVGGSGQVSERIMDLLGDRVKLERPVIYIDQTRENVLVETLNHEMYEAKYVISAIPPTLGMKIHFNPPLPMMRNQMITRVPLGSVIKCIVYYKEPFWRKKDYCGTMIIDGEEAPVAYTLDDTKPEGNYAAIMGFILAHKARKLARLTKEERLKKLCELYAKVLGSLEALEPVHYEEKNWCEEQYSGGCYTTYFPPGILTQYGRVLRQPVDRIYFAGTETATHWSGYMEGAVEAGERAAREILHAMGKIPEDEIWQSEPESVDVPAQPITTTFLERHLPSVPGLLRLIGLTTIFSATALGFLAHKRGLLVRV

[4] = target: T1, Amine oxidase [flavin-containing] A; experiment: Inhibition of human recombinant MAO-A using p-tyramine substrate by fluorometric method
[5] = target: T2, Amine oxidase [flavin-containing] B; experiment: Inhibition of human recombinant MAO-B using p-tyramine substrate at 100 uM by fluorometric method; conditions: for inhibition (INH): 100 µM; outline: as §1

SMILES	inhibition (INH) [1]	Ratio IC50 [2]	IC50 [3] [µM]	IC50 [4] [µM]	inhibition at 100 µM [5] [%]	inhibition (INH) [5]
COc1ccc(-c2cc3cc(Br)cc(OC)c3oc2=O)cc1	Not Active	> 74100	0.00135	–	–	–
O=c1oc2c(O)cc(Br)cc2cc1-c1ccc(O)cc1	–	1.2	16.9	20.7	–	–
O=C(c1ccc(O)cc1)c1cc2cc(Br)cc(O)c2oc1=O	–	0.19	–	19.2	45	–
O=c1oc2c(O)cc(Br)cc2cc1-c1ccccc1	Not Active	> 3.2	30.9	–	–	–
COc1ccc(C(=O)c2cc3cc(Br)cc(OC)c3oc2=O)cc1	Not Active	–	–	–	–	Not Active

The next lines start with the values.

inhibition (INH) [1]	Ratio IC50 [2]	IC50 [3] [µM]	IC50 [4] [µM]	inhibition at 100 µM [5] [%]	inhibition (INH) [5]	SMILES
Not Active	> 1200	0.0835	–	–	–	COc1cc(Br)cc2cc(-c3ccccc3)c(=O)oc12
–	0.63	73.9	46.8	–	–	O=C(c1ccccc1)c1cc2cc(Br)cc(O)c2oc1=O
Not Active	–	–	–	–	Not Active	COc1cc(Br)cc2cc(C(=O)c3ccccc3)c(=O)oc12
